Assay results as given in article PMC4885108 (Journal of medicinal chemistry, 2016).
Where two headings read alike, the source gives them in different places.

What was measured:
[1] = system: E. faecalis ATCC 29212; settings: quality control strain; ref 22 (Bouley et al.); cited from earlier work
[2] = system: B. cereus ATCC 13061; settings: ref 22 (Bouley et al.); cited from earlier work
[3] = system: S. aureus; assay: MBC determination, three strains of S. aureus together; type: cell-based
[4] = system: E. faecalis 99; settings: vancomycin-resistant clinical isolate; ref 22 (Bouley et al.); cited from earlier work
[5] = Compound levels in plasma and uninfected thighs in the neutropenic thigh model; type: in vivo, mouse; settings: for levels in plasma / levels in the thighs (uninfected): 24 h after infection (7 h after the last dose)
[6] = system: S. oralis ATCC 9811; settings: ref 22 (Bouley et al.); cited from earlier work
[7] = system: B. licheniformis ATCC 12759; settings: ref 22 (Bouley et al.); cited from earlier work
[8] = system: red blood cells; settings: at 64 μg/mL; ref 22 (Bouley et al.); cited from earlier work
[9] = system: S. pyogenes ATCC 49399; settings: ref 22 (Bouley et al.); cited from earlier work
[10] = system: MRSA NRS70; assay: Mouse neutropenic thigh infection model; type: in vivo; settings: thighs harvested at 24 h
[11] = Fast PK studies; type: in vivo; settings: mouse, plasma, iv
Summary of the method: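 Female ICR mice (n = 2 per time point) got one tail-vein iv injection of 5, 10 or 20 mg/kg in 25% DMSO/65% propylene glycol/10% water. Plasma was precipitated with acetonitrile containing internal standard, then run by UPLC-UV or MRM against 0–50 μg/mL calibration curves. AUC and CL came from noncompartmental analysis.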

[12] = system: red blood cells; assay: Hemolysis assay; type: cell-based, human; settings: at 64 μg/mL, Triton-X as positive control
[13] = system: S. aureus strains; assay: MIC, all S. aureus strains tested; type: cell-based; settings: Staphylococcus aureus, read-out: MIC for all S. aureus strains tested
Summary of the method: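 CLSI broth microdilution: 2-fold serial compound dilutions in cation-adjusted Mueller–Hinton broth, set up in triplicate. Inoculum 5 × 10^5 CFU/mL.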

[14] = Full PK study; type: in vivo, mouse; settings: 10 mg/kg
[15] = 20 mg/kg subcutaneously every 8 h
[16] = 10 mg/kg, fast PK AUC0–last, mice, single iv dose 10 mg/kg

Compound: N#Cc1ccc(/C=C/c2nc3ccccc3c(=O)n2-c2cccc(C(=O)O)c2)cc1 [Compound 2, (E)-3-(3-Carboxyphenyl)-2-(4-cyanostyryl)quinazolin-4(3H)-one]
- MIC E. faecalis ATCC 29212 [1]: >128 µg/mL
- MIC B. cereus ATCC 13061 [2]: >128 µg/mL
- fold difference between MIC and MBC [3]: > 4 fold
- MIC E. faecalis 99 [4]: >128 µg/mL
- levels in plasma ([5]; 20 mg/kg sc every 8 h): 1.13 ± 1.07 µg/mL
- levels in the thighs (uninfected) ([5]; 20 mg/kg sc every 8 h): 0.024 ± 0.023 µg/mL
- MIC S. oralis ATCC 9811 [6]: >128 µg/mL
- MIC B. licheniformis ATCC 12759 [7]: >128 µg/mL
- hemolysis [8]: <1%
- MIC S. pyogenes ATCC 49399 [9]: >128 µg/mL
- lowering of the bacterial load compared to the negative control [10, 15]: not able to achieve statistically significant efficacy

Compound: O=c1c2ccccc2nc(/C=C/c2ccc(F)cc2)n1-c1cccc(O)c1 [Compound 5, (E)-3-(3-Hydroxyphenyl)-2-(4-fluorostyryl)quinazolin-4(3H)-one]
- clearance ([11]; 5 mg/kg): 11 mL/min/kg
- clearance at 8 h ([11]; 5 mg/kg): 10.7 mL/min/kg
- hemolysis [12]: no significant hemolytic activity

Compound: N#Cc1ccc(/C=C/c2nc3ccccc3c(=O)n2-c2cccc(O)c2)cc1 [Compound 15, (E)-3-(3-Hydroxyphenyl)-2-(4-cyanostyryl)quinazolin-4(3H)-one]
- AUC(0-t) ([11]; 5 mg/kg): 450 ng·h/mL
- clearance at 8 h ([11]; 5 mg/kg): 186 mL/min/kg

Compound: C#Cc1ccc(/C=C/c2nc3ccccc3c(=O)n2-c2cccc(C(=O)O)c2)cc1 [Compound 27, (E)-3-(3-Carboxyphenyl)-2-(4-ethynylstyryl)quinazolin-4(3H)-one]
- fold difference between MIC and MBC [3]: > 4 fold
- clearance ([11]; 10 mg/kg): 6.4 mL/min/kg
- levels in plasma ([5]; 20 mg/kg sc every 8 h): 2.43 ± 1.64 µg/mL
- levels in the thighs (uninfected) ([5]; 20 mg/kg sc every 8 h): 0.22 ± 0.17 µg/mL
- levels in thighs, fold higher than compound 2 ([5]; 24 h after infection, 20 mg/kg sc every 8 h): 9 fold
- MIC [13]: ≤ 0.5 µg/mL
- AUC(0-t) ([14]; ICR, mouse, plasma, iv): 25700 ng·h/mL
- clearance ([14]; ICR, mouse, plasma, iv): 6.4 mL/min/kg
- volume of distribution (Vd), fold higher than compound 2 ([14]; mice, iv): 10 fold
- Cmax after po administration, fold higher than compound 2 ([14]; mice, po): 2 fold
- lowering of the bacterial load compared to the negative control [10, 15]: statistically significant lowering of the bacterial load

Compound: O=C(O)c1cccc(-n2c(/C=C/c3ccc(F)cc3)nc3ccccc3c2=O)c1 [Compound 30, (E)-3-(3-Carboxyphenyl)-2-(4-fluorostyryl)quinazolin-4(3H)-one]
- clearance at 8 h ([11]; 20 mg/kg): 7.8 mL/min/kg

Compound: CC(=O)Nc1cccc(-n2c(/C=C/c3ccc(F)cc3)nc3ccccc3c2=O)c1 [Compound 42, (E)-3-(3-Acetamidophenyl)-2-(4-fluorostyryl)quinazolin-4(3H)-one]
- clearance ([11]; 10 mg/kg): 88 mL/min/kg
- AUC(0-t) [11, 16]: 4730 ng·h/mL

Compound: CS(=O)(=O)Nc1cccc(-n2c(/C=C/c3ccc(F)cc3)nc3ccccc3c2=O)c1 [Compound 43, (E)-3-(3-Methylsulfonamidophenyl)-2-(4-fluorostyryl)-quinazolin-4(3H)-one]
- clearance ([11]; 10 mg/kg): 28 mL/min/kg
- AUC(0-t) [11, 16]: 13700 ng·h/mL

Compound: N#Cc1ccc(/C=C/c2nc3ccccc3c(=O)n2-c2cccc(N)c2)cc1 [Compound 50, (E)-3-(3-Aminophenyl)-2-(4-cyanostyryl)quinazolin-4(3H)-one]
- clearance at 8 h ([11]; 10 mg/kg): 25 mL/min/kg
- hemolysis [12]: some hemolysis

Compound: CC(=O)Nc1cccc(-n2c(/C=C/c3ccc(C#N)cc3)nc3ccccc3c2=O)c1 [Compound 52, (E)-3-(3-Acetamidophenyl)-2-(4-cyanostyryl)quinazolin-4(3H)-one]
- clearance at 8 h ([11]; 5 mg/kg): 131 mL/min/kg

Compound: CC(=O)NCc1cccc(-n2c(/C=C/c3ccc(C#N)cc3)nc3ccccc3c2=O)c1 [Compound 53, (E)-3-(3-(Acetamidomethyl)phenyl)-2-(4-cyanostyryl)-quinazolin-4(3H)-one]
- clearance at 8 h ([11]; 10 mg/kg): 35 mL/min/kg

Compound: CS(=O)(=O)Nc1cccc(-n2c(/C=C/c3ccc(C#N)cc3)nc3ccccc3c2=O)c1 [Compound 54, (E)-3-(3-Methylsulfonamidophenyl)-2-(4-cyanostyryl)-quinazolin-4(3H)-one]
- clearance at 8 h ([11]; 5 mg/kg): 162 mL/min/kg

Compound: N#Cc1ccc(/C=C/c2nc3ccccc3c(=O)n2-c2cccc(C(=O)NCCO)c2)cc1 [Compound 57, (E)-3-(3-(2-Hydroxyethyl)carbomylphenyl)-2-(4-cyanostyryl)quinazolin-4(3H)-one]
- clearance at 8 h ([11]; 10 mg/kg): 29 mL/min/kg

Compound: CC(=O)NC[C@H]1CN(c2ccc(N3CCOCC3)c(F)c2)C(=O)O1 [linezolid, reference compound]
- levels in plasma ([5]; 10 mg/kg sc every 8 h): not quantifiable
- levels in the thighs (uninfected) ([5]; 10 mg/kg sc every 8 h): not quantifiable
- lowering of the bacterial load compared to the negative control ([10]; 10 mg/kg subcutaneously every 8 h): statistically significant lowering of the bacterial load
